pIC50: −log10 of the molar value. Calls of active or inactive are those of the source. The calls are words filed in the database; no cut-off is given here.
Assays:
[1] = target: T1, MAP kinase-interacting serine/threonine-protein kinase 1 (Homo sapiens, UniProt Q9BUB5); assay: Inhibition of human recombinant full length GST-tagged MNK1 expressed in baculovirus expression system assessed as residual activity at 10 uM using S6 peptide as substrate in presence of [gamma-33P]-ATP incubated for 60 mins by radiometric scintillation counting method relative to control
In short: (§1)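 Radiometric 33PanQinase assay at 10 μM compound (final 1% DMSO). The buffer was 70 mM HEPES-NaOH pH 7.5 with 3 mM MgCl2, 3 mM MnCl2, 3 μM orthovanadate, 1.2 mM DTT and 50 μg/mL PEG20000. […] Reactions ran 60 min at 30 °C, were stopped with 2% H3PO4 and read by scintillation. Residual activity was calculated against high/low controls.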
Target sequence in this assay (Q9BUB5 whole entry, looked up): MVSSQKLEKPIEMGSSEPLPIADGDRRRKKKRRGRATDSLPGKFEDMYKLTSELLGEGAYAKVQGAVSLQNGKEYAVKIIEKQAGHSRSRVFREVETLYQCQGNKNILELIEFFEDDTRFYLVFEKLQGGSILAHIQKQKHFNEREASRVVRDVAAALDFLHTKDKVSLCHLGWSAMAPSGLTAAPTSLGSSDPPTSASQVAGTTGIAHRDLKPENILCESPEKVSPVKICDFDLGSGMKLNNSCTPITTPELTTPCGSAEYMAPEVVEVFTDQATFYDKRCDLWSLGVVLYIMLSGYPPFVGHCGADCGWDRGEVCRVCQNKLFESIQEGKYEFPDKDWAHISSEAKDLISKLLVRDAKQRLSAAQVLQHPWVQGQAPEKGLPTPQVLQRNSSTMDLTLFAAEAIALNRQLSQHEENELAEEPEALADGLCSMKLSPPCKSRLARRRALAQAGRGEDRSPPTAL

[2] = target: T2, MAP kinase-interacting serine/threonine-protein kinase 2 (Homo sapiens, UniProt Q9HBH9); assay: Inhibition of human recombinant full length GST-tagged MNK2 expressed in insect cells assessed as residual activity at 10 uM using S6 peptide as substrate in presence of [gamma-33P]-ATP incubated for 60 mins by radiometric scintillation counting method relative to control; in short: as §1
Target sequence in this assay (Q9HBH9 whole entry, looked up): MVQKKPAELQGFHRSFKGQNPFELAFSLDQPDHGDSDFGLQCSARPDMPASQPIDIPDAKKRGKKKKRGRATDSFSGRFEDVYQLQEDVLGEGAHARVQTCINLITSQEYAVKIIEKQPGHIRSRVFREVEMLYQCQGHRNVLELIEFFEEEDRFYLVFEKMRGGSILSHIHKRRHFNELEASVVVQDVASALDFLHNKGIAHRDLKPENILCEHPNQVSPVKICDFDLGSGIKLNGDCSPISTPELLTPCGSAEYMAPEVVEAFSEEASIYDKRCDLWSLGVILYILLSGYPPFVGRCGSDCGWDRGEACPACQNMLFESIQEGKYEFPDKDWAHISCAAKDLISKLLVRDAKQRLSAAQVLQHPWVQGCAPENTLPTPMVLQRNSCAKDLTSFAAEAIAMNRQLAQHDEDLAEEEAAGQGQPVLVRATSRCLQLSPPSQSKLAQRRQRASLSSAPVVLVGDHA

[3] = target: T1, MAP kinase-interacting serine/threonine-protein kinase 1; assay: Inhibition of human recombinant full length GST-tagged MNK1 expressed in baculovirus expression system using S6 peptide as substrate in presence of [gamma-33P]-ATP incubated for 60 mins by radiometric scintillation counting method
In short: (§2)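 Ten compound concentrations from 5 × 10–5 to 1.5 × 10–9 M were tested, and residual activity was calculated from cpm relative to high and low controls.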
Target sequence in this assay (Q9BUB5 whole entry): as the sequence (Q9BUB5 whole entry, looked up) above

Homo sapiens = species: Homo sapiens; assay: Selectivity ratio of IC50 for inhibition of human recombinant full length GST-tagged MNK2 to IC50 for inhibition of human recombinant full length GST-tagged MNK1; in short: as §2
[4] = target: T3, MAP kinase-interacting serine/threonine-protein kinase 1/2 (Homo sapiens) (UniProt Q9HBH9+Q9BUB5); assay: Inhibition of MNK1/MNK2 in human MDA-MB-231 cells assessed as reduction in eIF4E phosphorylation incubated for 24 hrs by Western blot analysis; format: cell-based; conditions: dose 0.3-10 µM, DDE = dose-dependent effect
In short: (§3)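 MDA-MB-231 cells, grown in DMEM with 10% heat-inactivated FBS and pen/strep at 37 °C and 5% CO2, were seeded at 6000 cells/cm2 24 h before a 24 h inhibitor exposure. DMSO was kept below 0.5% as the vehicle control. Total lysates (RIPA-type buffer with phosphatase/protease inhibitors, 20–25 μg) were immunoblotted with phospho- and total antibodies at 1:1000, using ECL detection.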

[5] = target: T2, MAP kinase-interacting serine/threonine-protein kinase 2; assay: Inhibition of human recombinant full length GST-tagged MNK2 expressed in insect cells using S6 peptide as substrate in presence of [gamma-33P]-ATP incubated for 60 mins by radiometric scintillation counting method; in short: as §2
Target sequence in this assay (Q9HBH9 whole entry): as the sequence (Q9HBH9 whole entry, looked up) above

MDA-MB-231 [6] = assay: Cytotoxicity against human MDA-MB-231 cells assessed as reduction in cell viability measured after 72 hrs by crystal violet staining based assay; format: functional; conditions: dose 2.5-40 µM, DDE = dose-dependent effect
In short: (§4)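 Cells were seeded at 6000 cells/cm2, and 24 h later were treated with a range of concentrations (DMSO below 0.5%) for 72 h. They were fixed with 4% formaldehyde for 30 min and stained with 0.5% crystal violet for 15 min. Dye was eluted in 15% acetic acid and read as OD at 595 nm. Results are from three independent experiments, reported as SD; GI50 values were derived from the curves.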

[7] = target: T3, MAP kinase-interacting serine/threonine-protein kinase 1/2 (Homo sapiens); assay: Inhibition of MNK1/MNK2 in human MCF7 cells assessed as inhibition of eIF4E phosphorylation incubated for 24 hrs by Western blot analysis; format: cell-based; conditions: dose 0.3-10 µM, DDE = dose-dependent effect
MCF7 = assay: Growth inhibition of human MCF7 cells measured after 72 hrs by crystal violet staining based assay; format: functional; in short: as §4
MDA-MB-231 [8] = assay: Growth inhibition of human MDA-MB-231 cells measured after 72 hrs by crystal violet staining based assay; format: functional; in short: as §4
IMR-90 [9] = assay: Cytotoxicity against human IMR-90 cells assessed as reduction in cell viability at 20 uM measured after 72 hrs by crystal violet staining based assay; format: toxicity; conditions: imr-90, 72 h; in short: as §4
IMR-90 [10] = assay: Cytotoxicity against human IMR-90 cells assessed as increase in dead cells at 2.5 to 40 uM by Hoechst/propidium iodide staining based microscopic analysis; format: toxicity, cell-based; conditions: imr-90, 40 µM, dose 2.5-40 µM
In short: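 Cells were grown and treated for 72 h as in the crystal violet assay, with cisplatin and DMSO as controls. Before fixation, PI (2.5 μM) and Hoechst (0.05 mg/mL) were added to the medium for 30 min. At least 100 cells per condition were counted microscopically, and PI-positive cells were scored as a percentage of Hoechst-positive cells. Three independent experiments were done.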

IMR-90 [11] = assay: Cytotoxicity against human IMR-90 cells assessed as reduction in cell viability measured after 72 hrs by crystal violet staining based assay; format: functional; in short: as §4
[12] = target: Eukaryotic translation initiation factor 4E (Homo sapiens) (UniProt P06730); assay: Inhibition of eIF4E phosphorylation in human MDA-MB-231 cells at 5 to 20 uM pretreated for 3 hrs followed by UV irradiation and recovery for 40 mins with compound by Western blot analysis; format: cell-based; conditions: dose 5-20 µM, time 220.0 min
Sequence of Eukaryotic translation initiation factor 4E (Homo sapiens) (P06730 whole entry): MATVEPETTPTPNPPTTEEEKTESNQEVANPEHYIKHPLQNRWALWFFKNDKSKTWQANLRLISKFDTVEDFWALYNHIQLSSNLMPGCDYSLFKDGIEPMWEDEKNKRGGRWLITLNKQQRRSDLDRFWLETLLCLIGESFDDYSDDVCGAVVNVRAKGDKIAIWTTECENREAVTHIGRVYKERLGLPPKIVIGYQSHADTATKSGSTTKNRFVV
In short: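 MDA-MB-231 cells were pretreated with inhibitor for 3 h and then UV-irradiated. They recovered for 40 min at 37 °C with the inhibitor still present. Total lysates were immunoblotted for phospho-eIF4E and pathway markers (p-MNK1, p-p38, p-HSP27, p-ERK, p-p90RSK).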

MDA-MB-468 = assay: Growth inhibition of human MDA-MB-468 cells measured after 72 hrs by crystal violet staining based assay; format: functional; in short: as §4
[13] = target: T3, MAP kinase-interacting serine/threonine-protein kinase 1/2 (Homo sapiens); assay: Inhibition of MNK1/MNK2 in human MDA-MB-231 cells assessed as inhibition of eIF4E phosphorylation at 20 uM incubated for 24 hrs by Western blot analysis; format: cell-based; in short: as §3
[14] = target: T1, MAP kinase-interacting serine/threonine-protein kinase 1; assay: Inhibition of MNK1 in human MDA-MB-231 cells assessed as inhibition of eIF4E phosphorylation at 10 uM by Western blot analysis; format: cell-based; conditions: time 0.5-72 hrs, TDE = time-dependent effect
In short: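 MDA-MB-231 cells were exposed to 10 μM inhibitor for various times. Phospho-eIF4E (Ser209) versus total eIF4E was then assessed by immunoblot of total lysates (20–25 μg protein), with ECL detection.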
Target sequence in this assay (Q9BUB5 whole entry, looked up): as the sequence (Q9BUB5 whole entry, looked up) above

[15] = target: T3, MAP kinase-interacting serine/threonine-protein kinase 1/2 (Homo sapiens); assay: Inhibition of MNK1/MNK2 in human IMR-90 cells assessed as inhibition of eIF4E phosphorylation incubated for 24 hrs by Western blot analysis; format: cell-based; conditions: dose 0.3-10 µM, DDE = dose-dependent effect
MDA-MB-231 [16] = assay: Cytotoxicity against human MDA-MB-231 cells assessed as reduction in cell viability at 20 uM measured after 72 hrs by crystal violet staining based assay relative to control; format: functional; in short: as §4
[17] = target: T3, MAP kinase-interacting serine/threonine-protein kinase 1/2 (Homo sapiens); assay: Inhibition of MNK1/MNK2 in human MDA-MB-468 cells assessed as inhibition of eIF4E phosphorylation incubated for 24 hrs by Western blot analysis; format: cell-based; conditions: dose 0.3-10 µM, DDE = dose-dependent effect
HEK293 = assay: Potentiation of MNK1/eIF4E interaction in HEK293 cells assessed as increase in MNK1 phosphorylation at T209/T214 residues at 100 nM preincubated for 24 hrs followed by UV irradiation and recovery for 40 mins by immunoprecipitation based Western blot assay; format: cell-based; conditions: Homo sapiens, filed as activator, in the assay text read “MNK1/eIF4G interaction” for “MNK1/eIF4E interaction”
In short: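 HEK-293 cells were exposed to DMSO or inhibitor (100 nM) for 24 h, irradiated with UV at 60 J/m2 and recovered for 40 min at 37 °C. Endogenous eIF4G was immunoprecipitated from about 2 mg of precleared NP-40 lysate on protein A beads overnight at 4 °C. The IP and input were immunoblotted for MNK1 and p-MNK1.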

[18] = target: T1, MAP kinase-interacting serine/threonine-protein kinase 1; assay: Activation of MNK1 in human MDA-MB-231 cells assessed as increase in MNK1 phosphorylation at T209/T214 residues at 1.6 to 100 uM incubated for 24 hrs by Western blot analysis; format: cell-based; conditions: filed as activator, dose 1.6-100 µM; in short: as §3
Target sequence in this assay (Q9BUB5 whole entry, looked up): as above

[19] = target: T1, MAP kinase-interacting serine/threonine-protein kinase 1; assay: Activation of MNK1 in human MDA-MB-231 cells assessed as increase in ERK expression at 25 to 100 uM incubated for 24 hrs by Western blot analysis; format: cell-based; conditions: filed as activator, dose 25-100 µM; in short: as §3
Target sequence in this assay (Q9BUB5 whole entry, looked up): as above

Row | SMILES | Activity [1] [%] | Activity [2] [%] | other results
1 | Nc1n[nH]c2ncccc12 | 95 | 102 | –
2 | COc1ccccc1-c1cc(-c2ccc(C)cc2)c2c(N)n[nH]c2n1 | 61 | 123 | –
3 | COc1ccc(-c2cc(-c3cccc(OC)c3)nc3[nH]nc(N)c23)cc1 | 41 | 92 | –
4 | Nc1n[nH]c2nc(-c3ccccc3)cc(-c3ccc(F)cc3)c12 | 31 | 62 | pIC50 [3]: 5.89; Ratio IC50 (Homo sapiens): 4; inhibition [4]: Dde; pIC50 [5]: 5.39
5 | COc1ccc(-c2cc(-c3ccccc3)nc3c2c(N)nn3C)cc1 | 102 | 145 | –
6 | COc1ccc(-c2cc(-c3ccc(OC)cc3)c3c(N)n[nH]c3n2)cc1 | 60 | 101 | –
7 | Nc1n[nH]c2nc(-c3ccccc3)cc(-c3ccccc3)c12 | 14 | 52 | Activity (MDA-MB-231 [6]): Dde; inhibition [7]: Dde; GI50 (MCF7): 8.46 µM; GI50 (MDA-MB-231 [8]): 15.1 µM; Activity (IMR-90 [9]): Non-Toxic; Activity (IMR-90 [10]): Non-Toxic; GI50 (IMR-90 [11]): > 40 µM; inhibition [4]: Dde; inhibition [12]: Active; GI50 (MDA-MB-468): 14.5 µM; inhibition [13]: Active; inhibition [14]: Tde; inhibition [15]: Dde; Activity (MDA-MB-231 [16]): 60%; inhibition [17]: Dde
8 | Nc1c2c(-c3ccccc3)c(Cl)c(Cl)nc2nn1-c1ccccc1 | 103 | 102 | –
9 | Nc1c2cc(-c3c(Cl)cccc3Cl)c(Cl)nc2nn1-c1ccccc1 | 97 | 99 | –
10 | COc1ccc(-c2cc(-c3ccccc3)nc3[nH]nc(N)c23)cc1 | 25 | 74 | –
11 | Cn1nc(N)c2cccnc21 | 106 | 95 | –
12 | COc1ccc(-c2cc(-c3ccccc3OC)nc3[nH]nc(N)c23)cc1 | 63 | 109 | –
13 | COc1ccc(-c2cc(-c3ccc(OC)cc3)c3c(N)nn(C)c3n2)cc1 | 94 | 154 | –
14 | COc1cccc(-c2cc(-c3ccccc3)c3c(N)n[nH]c3n2)c1 | 38 | 74 | pIC50 [3]: 5.38; Ratio IC50 (Homo sapiens): 4; inhibition [4]: Dde; pIC50 [5]: 4.66
15 | COc1ccc(-c2cc(-c3ccc(C)cc3)c3c(N)n[nH]c3n2)cc1 | 45 | 82 | –
16 | Cc1cc(Nc2cc(N)ncn2)c(=O)n2c1C(=O)NC21CCCCC1 | – | – | Activity (HEK293): Active; Activity [18]: Active; Activity [19]: Active
17 | COc1cccc(-c2cc(-c3ccc(F)cc3)c3c(N)n[nH]c3n2)c1 | 51 | 82 | –
18 | Cn1nc(N)c2c(-c3ccccc3)cc(-c3ccccc3)nc21 | 80 | 117 | –

Source: ChEMBL document CHEMBL5154861, “Overcoming Paradoxical Kinase Priming by a Novel MNK1 Inhibitor” (J Med Chem, 2022)
